# Tests used:
# [1] = test system: Human immunodeficiency virus 1; assay: Effective concentration against human immunodeficiency virus type 1 Y188L mutant strain; type: functional, organism-based
# Procedure, shortened: (§1)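 MT-4 human T cells infected with wild-type or mutant HIV-1, exposed to a range of compound concentrations in medium with 10% fetal calf serum. After 5 days at 37 °C, viability of infected and mock-infected cells was read by automated MTT colorimetric assay. […] 95% confidence limits are approximately EC50/4 to EC50×4.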
# [2] = test system: Human immunodeficiency virus 1; assay: Effective concentration against human immunodeficiency virus type 1 L100I mutant strain; type: functional, organism-based; procedure, shortened: as §1
# [3] = test system: Human immunodeficiency virus 1; assay: Effective concentration against human immunodeficiency virus type 1Y181C mutant strain; type: functional, organism-based; procedure, shortened: as §1
# [4] = test system: Human immunodeficiency virus 1; assay: Effective concentration against human immunodeficiency virus type 1 in K103N mutant strain; type: functional, organism-based; procedure, shortened: as §1
# [5] = test system: Human immunodeficiency virus 1; assay: Effective concentration against human immunodeficiency virus type 1 wild type strain; type: functional, organism-based
# [6] = test system: Human immunodeficiency virus 1; assay: Effective concentration against human immunodeficiency virus type 1 G190S mutant strain; type: functional, organism-based; procedure, shortened: as §1
# [7] = test system: Human immunodeficiency virus 1; assay: Effective concentration against human immunodeficiency virus type 1 K103N mutant strain; type: functional, organism-based; procedure, shortened: as §1
# [8] = test system: Human immunodeficiency virus 1; assay: Effective concentration against human immunodeficiency virus type 1 K103N and Y181C mutant strain; type: functional, organism-based; procedure, shortened: as §1
# [9] = test system: Human immunodeficiency virus 1; assay: Effective concentration against human immunodeficiency virus type 1 Y181C mutant was determined; type: functional, organism-based; procedure, shortened: as §1
# [10] = test system: Human immunodeficiency virus 1; assay: Effective concentration against human immunodeficiency virus type 1 wild type srtain; type: functional, organism-based
# Procedure, shortened: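 MT-4 human T-cells infected with wild-type HIV-1 and exposed to a range of compound concentrations in medium with 10% fetal calf serum. After 5 days at 37 °C, viability was read by automated MTT colorimetric assay, with mock-infected cells run in parallel.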
# [11] = test system: Human immunodeficiency virus 1; assay: Effective concentration against rhuman immunodeficiency virus type 1 L100I mutant strain; type: functional, organism-based; procedure, shortened: as §1
# [12] = test system: Human immunodeficiency virus 1; assay: Effective concentration against rhuman immunodeficiency virus type 1 K103N and Y181C mutant strains; type: functional, organism-based
# [13] = test system: Human immunodeficiency virus 1; assay: Effective concentration against human immunodeficiency virus type 1 wild type; type: functional, organism-based; procedure, shortened: as §1
# [14] = test system: Human immunodeficiency virus 1; assay: Effective concentration against rhuman immunodeficiency virus type 1 Y181C mutant strain; type: functional, organism-based; procedure, shortened: as §1
# [15] = test system: Human immunodeficiency virus 1; assay: Effective concentration against human immunodeficiency virus type 1 Y181C mutant strain; type: functional, organism-based; procedure, shortened: as §1
# [16] = test system: Human immunodeficiency virus 1; assay: Effective concentration against rhuman immunodeficiency virus type 1 wild type mutant strain; type: functional, organism-based; procedure, shortened: as §1
# [17] = In vivo half life in dog was determined after oral administration; type: ADME, organism-based, Canis lupus familiaris
# Procedure, shortened: (§2)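 Oral administration of drug formulated in PEG 400 to Sprague-Dawley rat and beagle dog. Elimination half-life calculated from plasma concentration–time data.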
# [18] = Area under the concentration time curve in dog (intravenous dosage of 1.25 mg/kg) was determined; type: ADME, organism-based, Canis lupus familiaris; parameters: dose 1.25 mg/kg, route intravenous; conditions: in vivo
# Procedure, shortened: (§3)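 Pharmacokinetics after single iv dosing of drug formulated in PEG 400. Species: Sprague-Dawley rat (4 mg/kg), beagle dog, cynomolgus monkey and white New Zealand rabbit (1.25 mg/kg each). Elimination half-life (t1/2) and exposure (AUCinf) calculated from plasma concentration–time data.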
# [19] = Area under the concentration time curve value in rat (intravenous dosage of 4 mg/kg) was determined; type: ADME, organism-based; parameters: dose 4 mg/kg, route intravenous; conditions: in vivo; procedure, shortened: as §3
# [20] = Area under the concentration time curve in rabbit (intravenous dosage of 1.25 mg/kg) was determined; type: ADME, organism-based, Oryctolagus cuniculus; parameters: dose 1.25 mg/kg, route intravenous; conditions: in vivo; procedure, shortened: as §3
# [21] = Half life in rat was determined after oral administration; type: ADME, organism-based; conditions: in vivo; procedure, shortened: as §2
# [22] = test system: Human immunodeficiency virus 1; assay: Effective concentration against human immunodeficiency virus type 1 K103N and Y181C mutant strains; type: functional, organism-based; procedure, shortened: as §1
# [23] = Half life in rat was determined after intravenous administration; type: ADME, organism-based; conditions: in vivo; procedure, shortened: as §3
# [24] = Half life in dog was determined by intravenous administration; type: ADME, organism-based, Canis lupus familiaris; conditions: in vivo; procedure, shortened: as §3
# [25] = Area under the concentration time curve in monkey (intravenous dosage of 1.25 mg/ kg) was determined; type: ADME; conditions: cercopithecidae, in vivo; procedure, shortened: as §3
smiles,measurement,setting,value
Cc1cc(C)c(Nc2ccnc(Nc3ccc(C#N)cc3)n2)c(C)c1 [DAPIVIRINE],EC50,[1],37 nM
same,EC50,[2],11 nM
same,EC50,[3],7 nM
same,EC50,[4],2 nM
same,EC50,[5],1.2 nM
same,EC50,[6],2 nM
O=C1Nc2ccc(Cl)cc2[C@@](C#CC2CC2)(C(F)(F)F)O1 [EFAVIRENZ],EC50,[7],28 nM
same,EC50,[1],78 nM
same,EC50,[8],37 nM
same,EC50,[2],35 nM
same,EC50,[9],2 nM
same,EC50,[10],1.4 nM
same,EC50,[6],275 nM
Cc1ccnc2c1NC(=O)c1cccnc1N2C1CC1 [NEVIRAPINE],EC50,[11],597 nM
same,EC50,[7],2880 nM
same,EC50,[1],10000 nM
same,EC50,[12],10 µM
same,EC50,[13],81 nM
same,EC50,[6],1000 nM
same,EC50,[14],10 µM
Cc1cc(/C=C/C#N)cc(C)c1Nc1ccnc(Nc2ccc(C#N)cc2)n1 [RILPIVIRINE],EC50,[15],1.3 nM
same,EC50,[16],0.4 nM
same,EC50,[7],0.3 nM
same,half-life,[17],2340 min
same,AUC,[18],8700 ng·h/mL
same,AUC,[19],3100 ng·h/mL
same,EC50,[1],2 nM
same,AUC,[20],44000 ng·h/mL
same,EC50,[2],0.4 nM
same,half-life,[21],168 min
same,EC50,[22],1 nM
same,half-life,[23],264 min
same,half-life,[24],1860 min
same,AUC,[25],1400 ng·h/mL
same,EC50,[6],0.1 nM
